PubChem BioAssay AID719 (SRMLSC, 2007)
About 940 (1.1%) of roughly 85,000 compounds were called active. For the sample, actives were picked, then their nearest neighbours and some compounds at random. A number with no mark means an inactive call.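 Rule for the calls: active = viability at or below 50% in the single dose screen; inactive = viability above 50%.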

Assay: antiproliferative effect on LL 47 fibroblasts – human, LL 47 cells, CellTiter-Glo luminescence, primary screen (AID 719);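 note: compound exposure lasted 72 h before the ATP readout; 100% = median luminescence of untreated cell-only wells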
Details: LL 47 human lung fibroblast viability, ATP luminescence; at 10 µM; active compounds read low
In short: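 material = human LL 47 lung fibroblast cells | dosing = compounds added from tenfold dosing solution, 0.1% DMSO final | timing = overnight cell rest, 72 h compound treatment at 37 °C | measured by = CellTiter-Glo luminescence measuring cellular ATP | evaluation = % viability versus median cells-only luminescence | control set = cell-only wells, no compound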

Compound	viability
CCn1nnnc1SCC(=O)c1ccc(C)cc1C	99.4%
O=C(CCn1c(SCC(=O)c2ccccc2)nc2ccccc2c1=O)NCc1ccc(F)cc1	103%
CCOc1ccc(Nc2oc(Cc3ccccc3)nc2C#N)cc1	99.8%
OC(CN=c1sc2ccccc2n1CC(O)COc1ccccc1)COc1ccccc1 (stereo not drawn)	86%
CCNc1nc(NC(C)C)nc(OCCOC(=O)c2ccccc2)n1	108%
c1ccc2c(c1)C(=NC1CCCCC1)NC2=NC1CCCCC1	40.6% (active)
CCOc1ccc(S(=O)(=O)Nc2ccc(S(=O)(=O)Nc3cc(OC)ccc3OC)cc2)cc1	105%
Cn1c2ccccc2c2c(C(=O)N3CCN(c4ccc(F)cc4)CC3)cn(C3CCCC3)c(=O)c21	85.9%
CC1CCc2c(sc3nc4n(c(=O)c23)CCS4)C1 (stereo not drawn)	104%
COC(=O)COc1ccc(S(=O)(=O)Nc2ccc(NC(C)=O)cc2)cc1	104%
CCOc1cc(N2CCOCC2)c(OCC)cc1NC(=O)COc1cccc2cccnc12	31% (active)
CC(C)CCNc1nc(N2CCCC2)c2c(c1C#N)CCN(C)C2	30.8% (active)
O=C(Cc1cccc2ccccc12)Nc1ccc2oc(-c3ccccc3)nc2c1	99%
CO/N=C(/CS(=O)(=O)c1ccc(Br)cc1)c1ccc(OC)cc1	90.9%
CCOC(=O)c1sc(NC(=O)CCN2CCOCC2)c(C(=O)OCC)c1C	80.1%
Cc1ccccc1N1CCN(CCCOc2ccc3c(C)cc(=O)oc3c2)CC1	94%
Cc1ccc(-n2c(CNc3ccc(F)cc3)nnc2SCC(=O)N2CCOCC2)cc1	2.59% (active)
CN1CCN(CCCNC(=O)c2cc3c(=O)oc4ccccc4c3s2)CC1	105%
Cc1nc(NC(=O)CN(C)S(=O)(=O)c2ccc(Cl)cc2)sc1C	98.6%
CCOC(=O)c1c(NC(=O)CCl)sc(C(=O)N(CC)CC)c1C	28% (active)
Cc1cc(C(=O)OC(C)C(=O)Nc2cccc(S(=O)(=O)N3CCOCC3)c2)c(C)o1 (stereo not drawn)	30.6% (active)

Compound	viability
COC(=O)c1ccc(NC(=O)C23CC4CC(C2)CC(n2cnc(Cl)n2)(C4)C3)cc1	96.5%
CCOC(=O)N1CCN(C(=O)c2nn(-c3ccc(C)cc3)c(=O)c3c2c2ccccc2n3C)CC1	19.7% (active)
Cn1c(NC(=O)c2ccc3c(c2)OCO3)cc(=O)n(C)c1=O	97%
CCOc1ccc(-n2c(N)c(C(=O)NCC3CCCO3)sc2=S)cc1 (stereo not drawn)	101%
Cc1nc(NC(=O)C2CCCCC2)sc1C	108%
CCCCCCc1cc2cc(-c3nnc(-c4cccc(OC)c4)o3)c(=O)oc2cc1O	64.8%
COc1ccc(C)c(Cn2c(-c3nonc3N)nc3ccccc32)c1	42.2% (active)
O=C1CCCCC(=O)c2ccccc2N1	96.7%
CCOC(=O)N1CCN(S(=O)(=O)c2ccc(C(=O)Nc3ccc(F)cc3F)cc2)CC1	47.5% (active)
COC(=O)CSc1nc2c(c(C3CC=CCC3)c1C#N)CCC2 (stereo not drawn)	101%
CCOc1cc(NC(=O)c2cnccn2)c(OCC)cc1NC(=O)c1ccc(C)cc1	97.9%
Nc1nonc1-c1nc2ccccc2n1CCC(=O)O	104%
CCOc1cc(N2CCOCC2)c(OCC)cc1NC(=O)COC(=O)[C@H](Cc1c[nH]c2ccccc12)NC(C)=O	105%
COC(=O)C1=C(C(=O)OC)C2(OC1c1ccc(Br)cc1)C(=O)c1ccccc1C2=O (stereo not drawn)	105%
CCOC(=O)CSc1nnc(CNC(=O)c2ccco2)n1-c1ccc(F)cc1	103%
CCOc1ccc(NC(=O)C2CCCN(C(=O)Nc3ccccc3)C2)cc1 (stereo not drawn)	105%
CCOc1ccc(N=C2NC(=O)S/C2=C\c2ccc(O)cc2)cc1	102%
O=C(NCCN1CCOCC1)c1c(F)c(F)c(F)c(F)c1F	97.6%
CC(=O)Nc1ccc(S(=O)(=O)N2CCN(C(=O)c3ccccc3F)CC2)cc1	105%
CC(=O)CCS(=O)(=O)c1ccc(C)c(C)c1	32.5% (active)
CCC(=O)Nc1sc(C(=O)N2CCCCC2)c(C)c1C#N	98%

Compound	viability
Clc1cccc(N=C2NN=C(c3ccc4c(c3)OCCO4)CS2)c1	101%
CCOc1ccc(Cn2nnc(C(=O)NCc3ccccc3)c2N)cc1	84.8%
N=c1c2c3c(sc2nc2n1CCCCC2)CCCC3	102%
COc1ccc(N2CCN(Cc3ccc(Br)s3)CC2)cc1	100%
CNc1nc(SC)nc(N(C#N)CC(=O)OC)n1	107%
O=C(Cn1c(=O)sc2ccccc21)Nc1nc2c(s1)CCCC2	100%
Cc1ccc(-n2c(SCC(=O)Nc3ccc4c(c3)OCO4)nnc2-c2ccccn2)cc1	42.1% (active)
COC(=O)c1ccccc1NC(=O)Cc1ccccc1OC	102%
CCOc1cccc(-c2nnc3sc(COc4ccc(OC)cc4)nn23)c1	99.8%
C/C(=N\NC(=O)c1ccc(C)cc1)C1C(=O)c2ccccc2C1=O	103%
COc1ccc(C2=CC(c3cccc(OC)c3)n3nnnc3N2)cc1 (stereo not drawn)	86.1%
O=C(c1cccc(S(=O)(=O)N2CCOCC2)c1)N1CCOCC1	104%
COc1cccc2sc(Nc3nc(C)c(C(C)=O)s3)nc12	26.9% (active)
N=c1c2c(-c3ccccc3)c(-c3ccccc3)n(Cc3ccccc3)c2ncn1CCCO	39% (active)
C=CCO/N=C(\C)c1c(O)c(C)c(-c2ccccc2)n(-c2ccccc2)c1=O	99.4%
O=C(NCCSCc1ccccc1)c1ccc(Cl)c(S(=O)(=O)N2CCOCC2)c1	92.8%
Cc1ccccc1-n1c(C)cc(/C=C2\NC(=O)NC2=O)c1C	77.2%
CC1(C)CCc2nc(SCc3ccccc3)c(C#N)cc2C1	95.3%
CCCc1nc2sc3c(c2c(=O)n1NC(=O)CCCl)CCCC3	80.4%
CC(C)(C)NC(=O)Cn1c(SCC(=O)Nc2nccs2)nc2ccccc21	93.8%
CCOc1ccc(Cn2nnc(C(=O)Nc3ccc(OC)cc3OC)c2N)cc1	81.2%
